ChEMBL document CHEMBL1157968, “Chemical and cytotoxic constituents from the leaves of Cinnamomum kotoense” (2006)

Experiments:
Assay type in all cases: functional
[1] = system: HeLa; assay: Cell cycle arrest in human HeLa cells pretreated with 10 uM Dexamethasone for 1 hr assessed as G2/M phase accumulation at 100 uM after 24 hrs by FACS
Method in brief: (§1)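 HeLa cells pretreated for 1 h with the listed agent (10 mM GSH ethyl ester, 10 µM dexamethasone, 10 µM pifithrin, 100 µM Boc-Asp(OMe)-fmk or 5 µM cyclosporin A), then given 100 µM compound for 24 h. Cells fixed in PBS-MeOH, stained with PI/RNase and analysed by flow cytometry for DNA content. At least three experiments, one representative shown.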

[2] = system: HeLa; assay: Cell cycle arrest in human HeLa cells pretreated with 10 mM glutathione ethyl ester for 1 hr assessed as S phase accumulation at 100 uM after 24 hrs by FACS; method in brief: as §1
[3] = system: HeLa; assay: Cell cycle arrest in human HeLa cells assessed as S phase accumulation at 25 uM after 24 hrs by FACS
Method in brief: (§2)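 HeLa cells seeded 5 × 10^5 per dish 48 h ahead in DMEM with 10% FCS, then exposed to compound for 24 h (DMSO 0.1% final). Adherent and floating cells pooled, fixed in PBS-MeOH (1:2) at 4 °C for at least 18 h, and stained with PI (50 µg/mL) plus RNase A for 30 min at room temperature. Flow cytometry at 488 nm excitation, doublets gated out; phase percentages taken from DNA histograms.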

[4] = system: HeLa; assay: Induction of apoptosis in human HeLa cells at 100 uM after 24 hrs by TUNEL assay
Method in brief: (§3)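 HeLa in DMEM/10% FCS, untreated or pretreated 1 h with listed inhibitor, then 100 µM agent (0.1% DMSO final) for 24 h. Pooled cells fixed in 1% paraformaldehyde (30 min, 4 °C), 70% EtOH (30 min, −20 °C); strand breaks labelled with TdT/fluorescein-BrdUTP (1 h, 37 °C), PI/RNase counterstain; flow cytometry, % apoptotic cells; ≥3 experiments.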

[5] = system: HeLa; assay: Induction of apoptosis in human HeLa cells assessed as number of cells with decreased mitochondrial membrane potential at 100 uM after 12 hrs by measuring rhodamine 123 fluorescence intensity; design: scale not given: the % may be the effect or the level left
Method in brief: (§4)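 Cells in DMEM/10% FCS, medium renewed at 80% confluence, then 100 µM agent (0.1% DMSO final) for 1–24 h. Stained with 5 µM rhodamine 123 for 30 min in the dark, washed, trypsinized and resuspended in PBS; flow cytometry, percentage of cells with weak rhodamine 123 staining (reduced ΔΨm); at least three experiments, representative shown.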

[6] = system: HeLa; assay: Cell cycle arrest in human HeLa cells assessed as subG1 phase accumulation at 25 uM after 24 hrs by FACS; method in brief: as §2
[7] = system: HeLa; assay: Induction of apoptosis in human HeLa cells assessed as increase in intracellular nitric oxide level at 100 uM after 3 hrs by FACS relative to untreated control
Method in brief: (§5)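 HeLa cells at 80% confluence were exposed to 100 µM for 1, 3 or 24 h and then stained with 1 µM DAF-2 for 10 min in the dark. After trypsinization, DAF-2 fluorescence was measured by flow cytometry and taken as fold versus untreated cells. At least three experiments.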

[8] = system: HeLa; assay: Cell cycle arrest in human HeLa cells pretreated with 10 uM pifithrin-alpha for 1 hr assessed as subG1 phase accumulation at 100 uM after 24 hrs by FACS; method in brief: as §1
[9] = system: HeLa; assay: Induction of apoptosis in human HeLa cells assessed as increase in intracellular glutathione-depleted cell population at 100 uM after 24 hrs by FACS
Method in brief: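 HeLa cells at 80% confluence got fresh medium and were exposed for 24 h. Adherent and floating cells were pooled, adjusted to (1-2) × 10^6/mL and stained with 25 µM CMF-DA for 30 min at 37 °C. After washing, flow cytometry scored the percentage of GSH-negative cells. At least three experiments.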

[10] = system: HeLa; assay: Cell cycle arrest in human HeLa cells assessed as G1 phase accumulation at 50 uM after 24 hrs by FACS; method in brief: as §2
[11] = system: HeLa; assay: Cell cycle arrest in human HeLa cells assessed as G1 phase accumulation at 25 uM after 24 hrs by FACS; method in brief: as §2
[12] = system: HeLa; assay: Induction of apoptosis in human HeLa cells pretreated with 10 uM Dexamethasone for 1 hr at 100 uM after 24 hrs by TUNEL assay; method in brief: as §3
[13] = system: HeLa; assay: Induction of apoptosis in human HeLa cells assessed as number of cells with decreased mitochondrial membrane potential at 100 uM after 3 hrs by measuring rhodamine 123 fluorescence intensity; design: scale not given: the % may be the effect or the level left; method in brief: as §4
[14] = system: HeLa; assay: Cell cycle arrest in human HeLa cells pretreated with 10 mM glutathione ethyl ester for 1 hr assessed as subG1 phase accumulation at 100 uM after 24 hrs by FACS; method in brief: as §1
[15] = system: HeLa; assay: Induction of apoptosis in human HeLa cells assessed as increase caspase 3/7 activities at 100 uM after 24 hrs by FACS relative to control
Method in brief: (§6)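 After 3–24 h exposure at 100 µM, HeLa cells were trypsinized. 1 × 10^6 cells in DMEM were mixed 1:1 with Z-DEVD-R110 substrate reagent and incubated 1 h at 37 °C, then washed. Released R110 read per cell by flow cytometry (ex 488/em 520 nm) and expressed as fold over untreated cells. At least three runs.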

[16] = system: HeLa; assay: Induction of apoptosis in human HeLa cells assessed as number of cells with decreased mitochondrial membrane potential at 100 uM after 24 hrs by measuring rhodamine 123 fluorescence intensity; design: scale not given: the % may be the effect or the level left; method in brief: as §4
[17] = system: HeLa; assay: Induction of apoptosis in human HeLa cells assessed as increase in intracellular nitric oxide level at 100 uM after 24 hrs by FACS relative to untreated control; method in brief: as §5
[18] = system: HeLa; assay: Induction of apoptosis in human HeLa cells assessed as increase caspase 3/7 activities at 100 uM after 6 hrs by FACS relative to control; method in brief: as §6
[19] = system: HeLa; assay: Induction of apoptosis in human HeLa cells pretreated with 100 uM Boc-Asp(OMe)-fmk for 1 hr at 100 uM after 24 hrs by TUNEL assay; method in brief: as §3
[20] = system: HeLa; assay: Induction of apoptosis in human HeLa cells assessed as increase in intracellular nitric oxide level at 100 uM after 1 hr by FACS relative to untreated control; method in brief: as §5
[21] = system: HeLa; assay: Cell cycle arrest in human HeLa cells pretreated with 100 uM Boc-Asp(OMe)-fmk for 1 hr assessed as subG1 phase accumulation at 100 uM after 24 hrs by FACS; method in brief: as §1
[22] = system: HeLa; assay: Induction of apoptosis in human HeLa cells assessed as increase in intracellular peroxide level at 100 uM after 1 hr by FACS relative to untreated control
Method in brief: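 HeLa cells at 80% confluence were refed and exposed to 100 µM for 1, 3 or 24 h. They were loaded with 10 µM DCFH-DA for 30 min in the dark, trypsinized and resuspended in PBS. DCF fluorescence was measured by flow cytometry and expressed as fold versus untreated cells. At least three experiments.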

[23] = system: HeLa; assay: Cell cycle arrest in human HeLa cells assessed as S phase accumulation at 25 50 after 24 hrs by FACS; method in brief: as §2
[24] = system: HeLa; assay: Cell cycle arrest in human HeLa cells pretreated with 10 uM pifithrin-alpha for 1 hr assessed as S phase accumulation at 100 uM after 24 hrs by FACS; method in brief: as §1
[25] = system: HeLa; assay: Cell cycle arrest in human HeLa cells pretreated with 10 uM Dexamethasone for 1 hr assessed as G1 phase accumulation at 100 uM after 24 hrs by FACS; method in brief: as §1

CCCCCCCCCCCCC/C=C(/C(=O)OC)[C@@H](O)C(C)=O [SECOKOTOMOLIDE A]
Activity [1]: 12.3% | Activity [2]: 8.4% | Activity [3]: 18.1% | Activity [4]: 72.3% | Activity [5]: 75.1% | Activity [6]: 47.7% | fold change (FC) [7]: 2.1 | Activity [8]: 40.9% | Activity [9]: 98% | Activity [10]: 50.8% | Activity [11]: 55.2% | Activity [12]: 55.3% | Activity [13]: 2.2% | Activity [14]: 11.3% | fold change (FC) [15]: 1.7 | Activity [16]: 75.1% | fold change (FC) [17]: 2.1 | fold change (FC) [18]: 5.9 | Activity [19]: 39% | fold change (FC) [20]: 2.1 | Activity [21]: 74.8% | fold change (FC) [22]: 3.4 | Activity [23]: 20.3% | Activity [24]: 48.5% | Activity [25]: 53.9%
